Data on 38 sequences can be found in the array DNA melting data of Ke et al. (doi:10.1101/2024.01.08.574731).

A short description of data set [1]: folding enthalpy; higher = less favourable; fluorescence melt of hairpins on a sequencing array, two-state fit. The following applies: sodium 0.088 M. The essentials: (§1)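 Folding enthalpy and melting temperature were estimated with bootstrapped two-state fits and combined across four replicates by inverse-variance weighting, with fitted temperatures raised by 9.35 °C to match UV melts. The data were Cy3 fluorescence of library hairpins, with annealed Cy3 and quencher oligos, on a sequenced MiSeq flow cell in 50 mM Na-HEPES pH 8.0, 25 mM NaCl, imaged in 2.5 °C steps up to 60 °C and normalised to pre-quench Cy3 and control constructs.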

Data set [2] in a line: melting temperature; fluorescence melt of hairpins on a sequencing array, two-state fit, raised by 9.35 °C to match UV melts. The following applies: sodium 0.088 M. The method in brief:
as §1

Take GATCTAGCTATAGATC ((((((....)))))): the folding enthalpy in data set [1] was -40.2 kcal/mol. Besides, the Tm in data set [2] came to 47.7 °C.
Take GATCTAGGCCTAGATC ((((((....)))))): in data set [1], the folding enthalpy was -56 kcal/mol. For the same sequence, the Tm in data set [2] was found to be 52.4 °C.
On to GATCTAGTCATAGATC ((((((....)))))), for which the folding enthalpy in data set [1] is -38.4 kcal/mol. Further, in data set [2], the Tm is 50 °C.
The matching figures for GATCTAGTGATAGATC ((((((....)))))): -34.5 kcal/mol and 45.7 °C.
Consider GATCTAGTTGTAGATC ((((((....)))))), for which the folding enthalpy in data set [1] was -28.2 kcal/mol. Besides, in data set [2], the Tm stood at 41.2 °C.
As to GATCTATAAATAGATC ((((((....)))))), in data set [1], the folding enthalpy is -35.4 kcal/mol. Further, the Tm in data set [2] was 39.9 °C.
The matching figures for GATCTATAGCTAGATC ((((((....)))))): -28.7 kcal/mol and 36.5 °C.
On the same counts, the results for GATCTATATTTAGATC ((((((....)))))) are -34.6 kcal/mol and 43.1 °C.
Consider GATCTATCCGTAGATC ((((((....)))))), for which, in data set [1], the folding enthalpy is -30.1 kcal/mol. The Tm in data set [2] came to 43.1 °C.
On the same counts, the results for GATCTATCGCTAGATC ((((((....)))))) are -15 kcal/mol and 39.8 °C.
The matching figures for GATCTATCGGTAGATC ((((((....)))))): -24.7 kcal/mol and 39.1 °C.
As to GATCTATGATAGATC ((((((...)))))), in data set [1], the folding enthalpy was -25.2 kcal/mol. Also, in data set [2], the Tm was 37.3 °C.
On the same counts, the results for GATCTATTAATAGATC ((((((....)))))) are -37.8 kcal/mol and 45.2 °C.
The matching figures for GATCTATTATTAGATC ((((((....)))))): -34.1 kcal/mol and 43.2 °C.
The matching figures for GATCTATTCTTAGATC ((((((....)))))): -40.9 kcal/mol and 44.8 °C.
GATCTATTGTAGATC ((((((...)))))): the folding enthalpy in data set [1] was -22.8 kcal/mol. For the same sequence, in data set [2], the Tm came out at 41 °C.
The matching figures for GATCTATTTGTAGATC ((((((....)))))): -35 kcal/mol and 45.2 °C.
As for GATCTCAACCGAGATC ((((((....)))))), the folding enthalpy in data set [1] was -45.1 kcal/mol. Besides, the Tm in data set [2] came out at 51.9 °C.
As to GATCTCACAAGAGATC ((((((....)))))), the folding enthalpy in data set [1] was -38.7 kcal/mol. In addition, the Tm in data set [2] was determined as 53.7 °C.
On the same counts, the results for GATCTCACCGGAGATC ((((((....)))))) are -43.9 kcal/mol and 52.2 °C.
The matching figures for GATCTCACGGGAGATC ((((((....)))))): -39.3 kcal/mol and 51.7 °C.
Take GATCTCACTAGAGATC ((((((....)))))): the folding enthalpy in data set [1] was -40.9 kcal/mol. In addition, the Tm in data set [2] turned out to be 54.3 °C.
For GATCTCACTGAGATC ((((((...)))))), in data set [1], the folding enthalpy is -34 kcal/mol. Moreover, in data set [2], the Tm worked out at 52.1 °C.
With GATCTCACTGGAGATC ((((((....)))))), the folding enthalpy in data set [1] is -40 kcal/mol. The Tm in data set [2] was found to be 51.3 °C.
With GATCTCAGACGAGATC ((((((....)))))), the folding enthalpy in data set [1] was -36.9 kcal/mol. In data set [2], the Tm worked out at 51.2 °C.
Turning to GATCTCAGAGAGATC ((((((...)))))), the folding enthalpy in data set [1] is -36 kcal/mol. The Tm in data set [2] was determined as 55.4 °C.
On to GATCTCAGCCGAGATC ((((((....)))))), for which the folding enthalpy in data set [1] is -39.6 kcal/mol. Moreover, the Tm in data set [2] is 52.6 °C.
On the same counts, the results for GATCTCAGCGGAGATC ((((((....)))))) are -38.3 kcal/mol and 53.7 °C.
Consider GATCTCAGTAGAGATC ((((((....)))))), for which, in data set [1], the folding enthalpy was -37.4 kcal/mol. In data set [2], the Tm is 54.1 °C.
Consider GATCTCAGTCGAGATC ((((((....)))))), for which the folding enthalpy in data set [1] was -35.1 kcal/mol. Besides, the Tm in data set [2] came out at 54.1 °C.
The matching figures for GATCTCAGTGGAGATC ((((((....)))))): -40.9 kcal/mol and 52.6 °C.
On to GATCTCATAAGAGATC ((((((....)))))), for which, in data set [1], the folding enthalpy is -38.7 kcal/mol. For the same sequence, the Tm in data set [2] came to 52.3 °C.
On the same counts, the results for GATCTCATATGAGATC ((((((....)))))) are -43.8 kcal/mol and 54.2 °C.
On the same counts, the results for GATCTCATGAGAGATC ((((((....)))))) are -32 kcal/mol and 54.2 °C.
Turning to GATCTCATGTGAGATC ((((((....)))))), in data set [1], the folding enthalpy is -36.2 kcal/mol. In data set [2], the Tm turned out to be 52.9 °C.
On the same counts, the results for GATCTCATTGAGATC ((((((...)))))) are -34.9 kcal/mol and 54.2 °C.
The matching figures for GATCTCCACCGAGATC ((((((....)))))): -37.2 kcal/mol and 51.9 °C.
On the same counts, the results for GATCTCCATGGAGATC ((((((....)))))) are -42 kcal/mol and 57.4 °C.
